High-throughput results as filed in PubChem BioAssay.
A selection: hits, their analogues and other compounds. The true share with any hit is near 3.8%.
hERG rescue – hERG (human) protection from proarrhythmic block; AID 1511; activation (rescue from dofetilide block), less the hit threshold, % at 10 µM; CHO-hERG, FluxOR thallium flux, dofetilide IC70 present; hit rate 0.51% among 310,000;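 active means activation above the mean of controls blocked by dofetilide plus 5 SD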;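 further: thallium influx through hERG after potassium depolarization seen as dye fluorescence rise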
KCNQ1 block – human KCNQ1 channel inhibition; P51787; CHO-K1 KCNQ1, FluxOR thallium flux fluorescence; hits give high values; hit rate 1.3% among 310,000; AID 2642; B-score at 10 µM;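 active means compounds whose thallium flux B-score, printed positive for inhibition, exceeds three library SD while starting fluorescence stays within three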;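 further: channel opened by potassium depolarization with thallium stimulus after 20 min compound exposure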
Target sequence (P51787 whole entry, looked up): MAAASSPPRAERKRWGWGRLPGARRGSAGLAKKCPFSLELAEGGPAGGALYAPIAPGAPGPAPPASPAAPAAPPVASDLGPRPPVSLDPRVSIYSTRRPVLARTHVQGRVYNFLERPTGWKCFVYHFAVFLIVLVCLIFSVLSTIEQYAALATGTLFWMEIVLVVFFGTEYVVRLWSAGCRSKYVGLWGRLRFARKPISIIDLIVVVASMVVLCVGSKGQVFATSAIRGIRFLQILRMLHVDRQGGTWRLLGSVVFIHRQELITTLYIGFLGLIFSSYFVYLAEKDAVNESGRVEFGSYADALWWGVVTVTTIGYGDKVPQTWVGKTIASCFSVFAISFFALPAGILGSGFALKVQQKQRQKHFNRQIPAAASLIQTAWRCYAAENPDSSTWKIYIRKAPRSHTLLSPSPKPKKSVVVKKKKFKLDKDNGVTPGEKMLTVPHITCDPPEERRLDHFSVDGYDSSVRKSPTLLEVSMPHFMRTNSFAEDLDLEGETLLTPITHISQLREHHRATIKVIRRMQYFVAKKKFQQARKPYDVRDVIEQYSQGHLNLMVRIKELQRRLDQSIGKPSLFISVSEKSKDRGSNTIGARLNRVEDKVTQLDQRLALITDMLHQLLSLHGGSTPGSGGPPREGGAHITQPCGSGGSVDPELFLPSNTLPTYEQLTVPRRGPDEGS
KCNK9 block – blocks the human KCNK9 two-pore domain potassium channel. Q9NPC2. AID 488922. hit rate 1.2% among 310,000. B-score at 10 µM. HEK293 KCNK9, FluxOR thallium flux fluorescence; hits give low values;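 active means ratio B-score over 3 SD below the library mean, with starting fluorescence within 5 SD of its mean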;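 further: negative B-score means less thallium flux so channel inhibition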
Kir21 inh – Kir2.1 (mouse) channel inhibition; P35561; AID 1672; HEK293-Kir2.1, FluxOR thallium flux fluorescence; hits give low values; B-score at 10 µM; hit rate 0.85% among 310,000;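 active means fluorescence ratio B-score at or below minus 3 SD of library scores, with starting-brightness B-score within 2 SD, cut at about -4.2 in these data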;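 further: channel flux triggered by added potassium and thallium sulfate stimulus; B-score of peak minus minimum fluorescence over baseline after thallium stimulus; more negative B-score means stronger Kir2.1 block with less thallium influx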
KCNQ1 act – potentiates or activates the human KCNQ1 potassium channel; CHO-K1 KCNQ1, thallium flux FluxOR fluorescence; hits give high values; hit rate 0.35% among 310,000; B-score at 10 µM; P51787;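 active means fluorescence ratio B-score, a plate-corrected score, at least three library SD, with initial intensity B-score within 5 SD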
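Schedule – 37 °C overnight plating, 90-min dark dye load, 20-min compound pretreatment · System – stable KCNQ1 CHO-K1 line · Probe or stimulus – thallium- and potassium-containing depolarizing buffer · Measured by – kinetic FluxOR fluorescence, 10 s baseline plus 110 s post-stimulus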
KCNK3 inh – human KCNK3 channel inhibition, primary screen | O14649 | CHO-KCNK3 thallium flux, FluxOR fluorescence; hits give low values | B-score at 10 µM | hit rate 0.84% among 340,000 | AID 602410;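 active means B-score under library mean minus 4 SD, starting fluorescence ratio at most library mean plus 5 SD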;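 further: more negative B-score means stronger inhibition of thallium flux through KCNK3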
KCNK9 inh conf – human KCNK9 inhibitor confirmation; HEK293 KCNK9 cells, FluxOR thallium flux fluorescence; hit rate 43% among 4,900; AID 492992; inhibition, % at 10 µM; shares compounds with KCNK9 block;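 active means thallium signal inhibited by more than 5 SD of the compound-free buffer control wells, on both duplicate plates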
Kir21 sel – tests whether KCNK9 modulators also affect mouse Kir2.1; shares compounds with KCNK9 block; Kir2.1 cells, FluxOR thallium flux fluorescence; inhibition, % at 10 µM; hit rate 4% among 4,900; AID 492993;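 active means thallium signal drop more than 5 SD beyond the mean of the no-compound control wells, seen in both duplicate plates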;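 further: signal is fluorescence rise after thallium addition divided by baseline fluorescence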
HEK293 Tl ctr – second counter-screen for KCNK9 modulators: effect in non-induced cells; hit rate 40% among 4,900; shares compounds with KCNK9 block; non-induced KCNK9-HEK293, FluxOR thallium flux; inhibition, % at 10 µM;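 active means thallium signal drop beyond 5 SD of the untreated control mean, on both duplicate plates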
Hits are given with their value.

Results for COc1ccc2nc(Nc3nc(CSc4ccc(C)cc4)cc(=O)[nH]3)nc(C)c2c1 ?
hERG rescue: inactive; KCNQ1 block: inactive; KCNK9 block: inactive; Kir21 inh: inactive; KCNQ1 act: inactive; KCNK3 inh: inactive; KCNK9 inh conf: inactive; Kir21 sel: inactive; HEK293 Tl ctr: inactive

What do the screens show for `CCOC(=O)Cc1nn(Cc2ccc(Cl)cc2)c(=O)c2ccccc12`?
hERG rescue: inactive; KCNQ1 block: inactive; KCNK9 block: inactive; Kir21 inh: inactive; KCNQ1 act: inactive; KCNK3 inh: inactive

How did O=C(CN(c1ccc(Cl)cc1)S(=O)(=O)c1ccccc1)N1CCN(c2ccccc2)CC1 do in these assays?
hERG rescue: inactive; KCNQ1 block: inactive; KCNK9 block: inactive; Kir21 inh: inactive; KCNQ1 act: inactive; KCNK3 inh: inactive

What do the screens show for `COc1ccccc1N1CCN(C2CCCN(S(=O)(=O)c3cccc(Cl)c3)C2)CC1` (stereo unspecified)?
hERG rescue: inactive; KCNQ1 block: inactive; KCNK9 block: inactive; Kir21 inh: inactive; KCNQ1 act: inactive; KCNK3 inh: inactive; KCNK9 inh conf: inactive; Kir21 sel: inactive; HEK293 Tl ctr: inactive

How did Cc1ccc[n+](C(C)C(=O)c2ccc(-c3ccccc3)cc2)c1 (stereo unspecified) do in these assays?
hERG rescue: inactive; KCNQ1 block: inactive; KCNK9 block: inactive; Kir21 inh: inactive; KCNQ1 act: inactive; KCNK3 inh: inactive

Results for CN(C)CC/C=C1\c2cc(Cl)ccc2Sc2cc(F)c(F)cc21 ?
hERG rescue: inactive; KCNQ1 block: inactive; KCNK9 block: inactive; Kir21 inh: -4.2; KCNQ1 act: inactive; KCNK3 inh: inactive; KCNK9 inh conf: inactive; Kir21 sel: 34%; HEK293 Tl ctr: inactive

How did CC(NCC(=O)NC(=O)NC1CCCC1)c1ccc(Cl)cc1Cl (stereo unspecified) do in these assays?
hERG rescue: inactive; KCNQ1 block: inactive; KCNK9 block: inactive; Kir21 inh: inactive; KCNQ1 act: inactive; KCNK3 inh: inactive; KCNK9 inh conf: inactive; Kir21 sel: inactive; HEK293 Tl ctr: inactive

How did OC(c1ccccc1)c1nc2ccccc2[nH]1 (stereo unspecified) do in these assays?
hERG rescue: inactive; KCNQ1 block: inactive; KCNK9 block: inactive; Kir21 inh: inactive; KCNQ1 act: inactive; KCNK3 inh: inactive

Results for CCn1c(=O)n(CCOC)c(=O)c2c3c(sc21)CCCC3 ?
hERG rescue: inactive; KCNQ1 block: inactive; KCNK9 block: inactive; Kir21 inh: inactive; KCNQ1 act: inactive; KCNK3 inh: inactive

Results for NC(=O)CCN1CCN(Cc2cn[nH]c2-c2cccc3ccccc23)CC1 ?
hERG rescue: inactive; KCNQ1 block: inactive; KCNK9 block: inactive; Kir21 inh: inactive; KCNQ1 act: inactive; KCNK3 inh: inactive

What do the screens show for `CC(C)NC(=O)C1CCCN(c2nnc(-n3cccc3)s2)C1` (stereo unspecified)?
hERG rescue: inactive; KCNQ1 block: inactive; KCNK9 block: inactive; Kir21 inh: inactive; KCNQ1 act: inactive; KCNK3 inh: inactive

How did CCCn1c(=O)c2c(c3ccccc31)OCC(=O)N2 do in these assays?
hERG rescue: inactive; KCNQ1 block: inactive; KCNK9 block: inactive; Kir21 inh: inactive; KCNQ1 act: inactive; KCNK3 inh: inactive

Results for Cc1ccc(CSCC(=O)Nc2ccccc2C(=O)O)cc1 ?
hERG rescue: inactive; KCNQ1 block: inactive; KCNK9 block: inactive; Kir21 inh: inactive; KCNQ1 act: inactive; KCNK3 inh: inactive

What do the screens show for `Cc1[nH]c2ccc(F)cc2c1CCN(Cc1ccncc1)C(=S)Nc1ccccc1`?
hERG rescue: inactive; KCNQ1 block: inactive; KCNK9 block: inactive; Kir21 inh: inactive; KCNQ1 act: inactive; KCNK3 inh: inactive

What do the screens show for `C=CCn1c(SCc2cc(=O)n3ccsc3n2)nc2scc(C3CC3)c2c1=O`?
hERG rescue: inactive; KCNQ1 block: inactive; KCNK9 block: inactive; Kir21 inh: inactive; KCNQ1 act: inactive; KCNK3 inh: inactive

What do the screens show for `CC(=O)Nc1sc(N/N=C/c2ccc(C)cc2)nc1-c1ccc(C)cc1`?
hERG rescue: inactive; KCNQ1 block: inactive; KCNK9 block: inactive; Kir21 inh: inactive; KCNQ1 act: inactive; KCNK3 inh: inactive

How did COC(=O)c1sc(-c2ccc(C(C)(C)C)cc2)cc1NC(=O)c1ccccc1C(=O)O do in these assays?
hERG rescue: inactive; KCNQ1 block: inactive; KCNK9 block: inactive; Kir21 inh: inactive; KCNQ1 act: inactive; KCNK3 inh: inactive; KCNK9 inh conf: inactive; Kir21 sel: inactive; HEK293 Tl ctr: inactive

How did CCOC(=O)c1sc2nc(CC(=O)OC)nc(N3CCN(c4ccc(OC)cc4)CC3)c2c1C do in these assays?
hERG rescue: inactive; KCNQ1 block: inactive; KCNK9 block: inactive; Kir21 inh: inactive; KCNQ1 act: inactive; KCNK3 inh: inactive; KCNK9 inh conf: inactive; Kir21 sel: inactive; HEK293 Tl ctr: inactive

How did CC(C)OC(=O)c1cn(-c2ccccc2)nc1-c1ccc2c(c1)OCCO2 do in these assays?
hERG rescue: inactive; KCNQ1 block: inactive; KCNK9 block: inactive; Kir21 inh: inactive; KCNQ1 act: inactive; KCNK3 inh: inactive; KCNK9 inh conf: inactive; Kir21 sel: inactive; HEK293 Tl ctr: inactive

How did Cc1c(N=N/C(C(=O)Nc2ccccc2)=C(/O)c2ccccc2)c(=O)n(-c2ccccc2)n1C do in these assays?
hERG rescue: inactive; KCNQ1 block: 9; KCNK9 block: -9.1; Kir21 inh: inactive; KCNQ1 act: inactive; KCNK3 inh: inactive; KCNK9 inh conf: inactive; Kir21 sel: inactive; HEK293 Tl ctr: 45.5%

How did Cc1nn(Cc2ccc(Cl)cc2)c(=O)n1N(C)c1ncc(C(F)(F)F)cc1Cl do in these assays?
hERG rescue: inactive; KCNQ1 block: inactive; KCNK9 block: inactive; Kir21 inh: inactive; KCNQ1 act: inactive; KCNK3 inh: inactive; KCNK9 inh conf: inactive; Kir21 sel: inactive; HEK293 Tl ctr: inactive

How did CN1CCC(OC(=O)c2cc3cc(Cl)cc(Cl)c3oc2=O)CC1 do in these assays?
hERG rescue: inactive; KCNQ1 block: inactive; KCNK9 block: inactive; Kir21 inh: inactive; KCNQ1 act: inactive; KCNK3 inh: inactive

What do the screens show for `COc1cc(OC)cc(C(=O)NCC(=O)OCC(=O)c2cc(C)n(Cc3ccco3)c2C)c1`?
hERG rescue: inactive; KCNQ1 block: inactive; KCNK9 block: inactive; Kir21 inh: inactive; KCNQ1 act: inactive; KCNK3 inh: inactive

How did COc1cccc(CN(C)C(=O)c2cccc(S(=O)(=O)N3CCN(c4ccccc4)CC3)c2)c1OC do in these assays?
KCNK3 inh: inactive

Results for Cn1c2ccccc2c(=O)c2cc(C#Cc3ccc(N)cc3)ccc21 ?
hERG rescue: inactive; KCNQ1 block: inactive; KCNK9 block: -8.5; Kir21 inh: inactive; KCNQ1 act: inactive; KCNK3 inh: inactive; KCNK9 inh conf: 38%; Kir21 sel: inactive; HEK293 Tl ctr: 26%
